{"source": "ChEMBL document CHEMBL1795237", "about": "“Total synthesis of largazole and analogues: HDAC inhibition, antiproliferative activity and metabolic stability” (Bioorg Med Chem, 2011)", "key": {"MCF7": {"test_system": "MCF7", "experiment": "Growth inhibition of human MCF7 cells", "assay_type": "functional"}, "[1]": {"experiment": "Half life in mouse liver homogenates at 100 uM by UPLC/MS analysis", "assay_type": "ADME, tissue-based", "procedure,_shortened": "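Compound added to preincubated murine liver homogenate (tissue broken up in 10 mM Tris pH 7.4, 1:3 w:v) at 37 °C, final 100 μM. Samples taken at 0, 15, 30, 45, 60, 120 min, quenched in methanol, centrifuged 10,000g to remove protein. Supernatant analyzed by reversed-phase C18 UPLC with MeOH/water/0.05% TFA gradient; parent ions monitored by ESI MS selected ion recording.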"}, "[2]": {"molecular_target": "T1, Histone deacetylase (Homo sapiens) (UniProt Q13547+O15379+Q9UBN7+Q92769+Q9UQL6+Q8WUI4+Q9BY41+Q96DB2+P56524+Q9UKV0+Q969S8)", "details": "MDA-MB-231, 100 nM"}, "[3]": {"molecular_target": "T1, Histone deacetylase (Homo sapiens)", "details": "MCF7, 100 nM"}, "[4]": {"molecular_target": "T1, Histone deacetylase (Homo sapiens)", "details": "SKBr3, 100 nM"}}, "note": "The source made the active and inactive calls. No cut-off for these calls is given here.", "data": [{"smiles": "CC(C)[C@H]1NC(=O)[C@]2(C)CSC(=N2)c2csc(n2)[C@@H](Cc2ccccc2)NC(=O)C[C@@H](/C=C/CCS)OC1=O", "values": [{"measurement": "GI", "setting": "MCF7", "result": 377, "unit": "nM"}]}, {"smiles": "C[C@@]12CSC(=N1)c1csc(n1)CNC(=O)C[C@@H](/C=C/CCS)OC(=O)CNC2=O", "values": [{"measurement": "GI", "setting": "MCF7", "result": 2458, "unit": "nM"}, {"measurement": "half-life at 100 µM", "setting": "[1]", "result": 32, "unit": "min"}]}, {"smiles": "C[C@@]12CSC(=N1)c1csc(n1)CNC(=O)C[C@@H](/C=C/CCS)OC(=O)CCNC2=O", "values": [{"measurement": "GI", "setting": "MCF7", "result": 5900, "unit": "nM"}, {"measurement": "half-life at 100 µM", "setting": "[1]", "result": "≤ 5", "unit": "min"}]}, {"smiles": "CC(C)[C@@H]1NC(=O)[C@]2(C)CSC(=N2)c2csc(n2)CNC(=O)C[C@@H](/C=C/CCS)OC1=O", "note": "[LARGAZOLE THIOL]", "values": [{"measurement": "half-life at 100 µM", "setting": "[1]", "result": 51, "unit": "min"}]}, {"smiles": "CC(C)[C@H]1NC(=O)[C@]2(C)CSC(=N2)c2csc(n2)CNC(=O)C[C@@H](/C=C/CCS)OC1=O", "note": "[LARGAZOLE THIOL]", "values": [{"measurement": "inhibition", "setting": "[2]", "result": "inactive"}, {"measurement": "inhibition", "setting": "[3]", "result": "inactive"}, {"measurement": "inhibition", "setting": "[4]", "result": "inactive"}, {"measurement": "GI", "setting": "MCF7", "result": 277, "unit": "nM"}]}, {"smiles": "CC(C)[C@H]1NC(=O)C(C)(C)NC(=O)c2csc(n2)CNC(=O)C[C@@H](/C=C/CCS)OC1=O", "values": [{"measurement": "GI", "setting": "MCF7", "result": "> 10000", "unit": "nM"}, {"measurement": "half-life at 100 µM", "setting": "[1]", "result": "≤ 5", "unit": "min"}]}, {"smiles": "CCCCCCCC(=O)SCC/C=C/[C@@H]1CC(=O)NCc2nc(cs2)C2=N[C@@](C)(CS2)C(=O)N[C@@H](C(C)C)C(=O)O1", "note": "[LARGAZOLE]", "values": [{"measurement": "inhibition", "setting": "[2]", "result": "Active"}, {"measurement": "inhibition", "setting": "[3]", "result": "Active"}, {"measurement": "inhibition", "setting": "[4]", "result": "Active"}, {"measurement": "GI", "setting": "MCF7", "result": 5, "unit": "nM"}, {"measurement": "half-life at 100 µM", "setting": "[1]", "result": "≤ 5", "unit": "min"}]}]}
